This is a sample that favours compounds with a hit; in the whole collection about 1.8% have one here.
NPY-Y1 antag: blocks the human neuropeptide Y Y1 receptor; P25929; HEK293-CNG Y1 cells, membrane potential fluorescence; NPY at EC95, then isoproterenol; inhibition, % at 3.6 µM; 200,000 compounds, 1% hits;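 active means inhibition above the campaign mean inhibition of all tested compounds plus 3 SD, cut at about 20% in these data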;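 further: 0% = DMSO wells given NPY plus isoproterenol and 100% = isoproterenol alone without NPY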
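Material: HEK293 cells with Y1 receptor plus CNG channel; times: compound incubation 1 h at room temperature, readout 45 min post-stimulation; signal: fluorescence, membrane potential probe; read-out basis: fluorescence ratio normalized to % inhibition between controls; benchmarks: full-block control isoproterenol-only wells, zero-block control NPY plus isoproterenol wells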
NPY-Y2 antag: antagonists of human neuropeptide Y receptor Y2. 140,000 compounds, 0.99% hits. P49146. inhibition, % at 2.7 µM. NPY-Y2 expressing cells, antagonist mode; in the data active means inhibition above about 17%;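 further: 0% = vehicle with agonist challenge and 100% = reference antagonist with challenge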
Target sequence (P49146 whole entry, looked up): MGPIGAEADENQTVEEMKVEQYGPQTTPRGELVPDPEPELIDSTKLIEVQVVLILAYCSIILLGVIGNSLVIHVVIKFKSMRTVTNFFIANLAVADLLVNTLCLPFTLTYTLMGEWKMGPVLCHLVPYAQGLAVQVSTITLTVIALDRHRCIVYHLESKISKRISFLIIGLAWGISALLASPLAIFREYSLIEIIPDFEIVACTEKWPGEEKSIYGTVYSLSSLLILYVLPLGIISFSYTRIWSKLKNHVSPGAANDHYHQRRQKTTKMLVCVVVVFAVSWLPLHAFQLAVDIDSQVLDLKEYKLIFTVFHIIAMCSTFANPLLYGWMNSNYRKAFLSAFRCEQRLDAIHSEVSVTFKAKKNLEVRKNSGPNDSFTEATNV
NPY-Y1 PAM-ag: potentiators or agonists of human neuropeptide Y receptor Y1. AID 1304. P25929. NPY-Y1 expressing cells, potentiator/agonist activation. activation, % at 3.6 µM. 220,000 compounds, 0.37% hits; in the data active means activation above about 33%, passing the limit was not always enough;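 further: cells stimulated with NPY at EC10 then isoproterenol at EC100; 0% = low agonist plus stimulus and 100% = saturating agonist plus stimulus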
NPY-Y2 PAM-ag: potentiates or activates human NPY-Y2 receptor; cells expressing NPY-Y2, potentiator/agonist read-out; activation, % at 3.6 µM; 220,000 compounds, 0.45% hits; in the data active means activation above about 27%;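 further: cells stimulated with NPY near EC25 plus isoproterenol at EC100; 0% = vehicle plus submaximal agonist and 100% = vehicle plus saturating agonist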
* marks the source's active call; other numbers are inactive results; nt = no result shown.

SMILES	NPY-Y1 antag	NPY-Y2 antag	NPY-Y1 PAM-ag	NPY-Y2 PAM-ag
Cc1[nH]c2ccccc2c1CCNC(=O)c1ccc2c(c1[N+](=O)[O-])C(=O)c1ccccc1C2=O	-20	-5	27	22
O=C(NC1CCCCC1)C(c1ccc(O)cc1)N(CC1CCCO1)C(=O)C1COc2ccccc2O1 (stereo unspecified)	14	9	-21	-8
Cc1ccccc1NC(=O)c1cccc(S(=O)(=O)Oc2ccc([N+](=O)[O-])cc2)c1	3	5	15	-13
Cn1c(-c2ccc(Cl)cc2)cnc1NCc1cc2c(cc1[N+](=O)[O-])OCO2	-8	0	47*	47*
CC1CC(C)CN(C(=O)CSc2nnc(-c3ccc(F)cc3)o2)C1 (stereo unspecified)	9	5	-10	-10
COc1cc(/C=C2\SC(c3ccc(C)cc3)=NC2=O)ccc1O	3	1	25	-1
Nc1c(C(=O)Nc2ccccc2)c2nc3ccccc3nc2n1-c1ccc(O)cc1	nt	nt	55*	46*
Cc1nc(NC(C)c2ccccc2)c2c3c(sc2n1)CCC3 (stereo unspecified)	38*	17*	-66	-20
Cc1cccc(NC(=O)CN2C(=O)C(C)Oc3ccccc32)n1 (stereo unspecified)	-4	nt	-5	-11
CCOC(=O)C(CCCCCCC(NC(C)=O)(C(=O)OCC)C(=O)OCC)(NC(C)=O)C(=O)OCC	nt	nt	3	-12
COc1ccc(Nc2nc(N3CCCCC3)c3ccccc3n2)cc1	34*	41*	-44	-2
CC(Oc1ccccc1)c1ccn[nH]1 (stereo unspecified)	1	nt	-8	6
c1ccc(-c2ccccc2OCCOCCN2CCc3ccccc3C2)cc1	16	nt	-11	-11
CCOc1ccccc1N1CCN(C2=C(NS(=O)(=O)c3cccs3)C(=O)c3ccccc3C2=O)CC1	-14	-12	50*	43*
Cc1cc(C)n(-c2nc(SCCN(C)C)c3c4c(sc3n2)COC(C)(C)C4)n1	147*	78*	-167	-59
Cc1ccc(-n2c(-c3ccc(Br)cc3)c[n+]3c2CCc2ccc4cccnc4c2-3)cc1	54*	70*	-74	-29
O=C(CCC(=O)c1cccs1)NCc1ccc(F)cc1	6	2	-3	-13
O=C1C(NS(=O)(=O)c2cccs2)=C(N2CCN(Cc3ccccc3)CC2)C(=O)c2ccccc21	nt	nt	60*	40*
Cc1nc2ccc(NC(=S)N3CCCC3)cc2nc1C	0	nt	0	4
Cc1nn(-c2cc(N3CCCCCC3)ccc2[N+](=O)[O-])c(=O)c2ccccc12	-13	1	85*	41*
CCN(CC)Cc1cc(CCNC(=O)c2ccc(Cl)cc2)ccc1O	4	4	4	0
COc1cccc(C2=Nn3c(nnc3-c3ccccc3O)SC2)c1	7	7	-77	-12
CC(C)(C)N(Cc1cc2ccccc2[nH]c1=O)C(=O)c1cccc([N+](=O)[O-])c1	nt	nt	20	0
COc1ccccc1-c1nnc(SCC(=O)c2ccc(C3CCCCC3)cc2)n1Cc1ccco1	5	12	-19	-28
CC(=O)Nc1ccc(OCC(O)CNC2CCCC2)cc1 (stereo unspecified)	4	1	-5	-3
SMILES	NPY-Y1 antag	NPY-Y2 antag	NPY-Y1 PAM-ag	NPY-Y2 PAM-ag
CC(C)(C)c1ccc(OCCCNCc2ccccc2)cc1	7	5	-12	-3
O=C(CN1CCN(c2cccc(Cl)c2)CC1)N1CCCC1	3	-2	-1	3
Cc1ccc(Nc2nc(N3CCOCC3)c3ccccc3n2)cc1	23*	8	-38	-53
C=CCN=c1scc(-c2ccc(F)cc2)n1/N=C/c1ccccn1	-12	6	60*	33*
Nc1nc(-c2ccccc2)c(N=Nc2ccccc2Cl)s1	-27	-14	95*	79*
O=c1[nH]c(/C=C/c2ccc(Br)cc2)nc2c1cnn2-c1ccccc1	-2	nt	20	3
CC12CC(NC(=O)N1c1ccc(C(=O)N3CCN(c4ccccn4)CC3)cc1)c1ccccc1O2 (stereo unspecified)	2	0	52*	35*
Cc1ccc(/C=C/C(=O)NCCCc2ccccc2)cc1	37*	34*	-51	-34
C/C(Cn1nnc([N+](=O)[O-])n1)=N\NC(=O)c1ccccc1O	nt	nt	-43	-19
Cc1ccc2cccc(S(=O)(=O)NC3CCS(=O)(=O)C3)c2n1 (stereo unspecified)	3	3	4	-5
COc1cc(/C=N/NC(=O)C(Cc2c[nH]c3ccccc23)NC(=O)OCC(C)C)cc([N+](=O)[O-])c1O (stereo unspecified)	7	-2	-6	0
COc1ccc(C(=O)Nc2ccc(Cl)cc2C(=O)NCc2ccco2)cc1	25*	19*	-77	-42
CCOC(=O)c1cc(-c2ccc(Cl)cc2)nc2c1c(C)nn2CCC#N	25*	33*	-74	-31
OC(CNC1Cc2ccccc2C1)COc1ccc(F)cc1 (stereo unspecified)	nt	nt	85*	74*
O=C(/C=C/c1cccc([N+](=O)[O-])c1)Nn1c(-c2ccccc2F)nc2ccccc2c1=O	46*	66*	-89	-19
O=[N+]([O-])c1ccc(Cl)cc1Sc1nc2ccccc2o1	7	1	-37	-8
Cn1c(N)c(C(=O)COC(=O)CCCc2c[nH]c3ccccc23)c(=O)n(C)c1=O	30*	20*	-45	-29
COc1ccc(CN(Cc2ccccn2)S(=O)(=O)c2ccc(-n3cnnn3)cc2)cc1	1	-2	9	0
COc1ccc(C(C)(C)C)cc1NC(=O)c1cc(S(=O)(=O)N(C)C)ccc1N1CCCC1	25*	22*	0	4
Cc1ccccc1OCC(O)CN(Cc1ccccc1O)C1CCCCC1 (stereo unspecified)	20*	nt	19	13
CN(C)CCCN(C(=O)CCc1ccccc1)c1nc2c(F)cccc2s1	12	10	-39	-8
c1ccc(-c2csc3ncnc(NCCN4CCOCC4)c23)cc1	-5	3	1	1
CC(=O)NC1C(=O)N(CCc2ccccc2)c2ccc(Br)cc21 (stereo unspecified)	23*	23*	-19	-7
O=C(NCCCN1CCOCC1)C(=O)NCCc1ccccc1	7	nt	11	-3
COCCCNC(=O)c1ccc(C(=O)NCCCOC)cc1	1	0	8	1
SMILES	NPY-Y1 antag	NPY-Y2 antag	NPY-Y1 PAM-ag	NPY-Y2 PAM-ag
Cc1ccc(NS(=O)(=O)c2ccc(NC(=O)c3cccs3)cc2)c(C)c1	-7	-3	-6	-6
O=C1NC2(CCCC2)Oc2ccccc21	-4	nt	-7	-6
COn1c2c(c3c4nonc4ccc31)CCCC2	14	2	3	11
Cc1cc(OC(=O)c2cc(Cl)nc3ccccc23)ccc1Cl	3	3	-10	-9
COc1ccc(CNc2nc(SCC(=O)NCc3ccco3)nc3ccccc23)cc1	30*	50*	-72	-30
Cc1ccc(-c2cc(C(F)F)n3ncc(C(=O)N4CCN5CCCC5C4)c3n2)cc1 (stereo unspecified)	21*	19*	-76	-39
